# Assay results from ChEMBL document CHEMBL1221317, “S-benzylisothiourea derivatives as small-molecule inhibitors of indoleamine-2,3-dioxygenase” (Bioorg Med Chem Lett, 2010).
# Active and inactive are the calls of the source. The rule behind the calls is not given here.
# Legend:
# [1] = molecular target: T1, Indoleamine 2,3-dioxygenase 1 (Homo sapiens, UniProt P14902); test: Inhibition of indoleamine-2,3-dioxygenase
# Summary of the method: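 Recombinant IDO, in 50 mM potassium phosphate buffer (pH 6.5) with 20 mM neutralized ascorbic acid, catalase, methylene blue and L-Trp. Incubated at 37 °C for 60 min, then stopped with 30% (w/v) trichloroacetic acid and heated at 50 °C for 15 min. After centrifugation, the supernatant was mixed with 2% (w/v) p-dimethylaminobenzaldehyde in acetic acid to detect kynurenine colorimetrically.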
# Target sequence in this assay (P14902 whole entry): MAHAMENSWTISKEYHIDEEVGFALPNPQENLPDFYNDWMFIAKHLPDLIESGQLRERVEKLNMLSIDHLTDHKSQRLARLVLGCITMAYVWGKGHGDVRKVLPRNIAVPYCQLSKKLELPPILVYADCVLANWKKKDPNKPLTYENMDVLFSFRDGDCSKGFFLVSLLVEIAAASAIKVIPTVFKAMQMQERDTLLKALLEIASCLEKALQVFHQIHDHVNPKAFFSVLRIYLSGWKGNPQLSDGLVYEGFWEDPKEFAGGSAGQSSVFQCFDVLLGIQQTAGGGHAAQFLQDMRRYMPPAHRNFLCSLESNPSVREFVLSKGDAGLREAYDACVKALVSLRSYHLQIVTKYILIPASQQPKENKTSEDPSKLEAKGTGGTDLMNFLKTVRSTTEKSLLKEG
# [2] = molecular target: T1, Indoleamine 2,3-dioxygenase 1; test: Inhibition of indoleamine-2,3-dioxygenase in human A431 cells assessed as inhibition of IFN-gamma-stimulated kynurenine production; assay type: cell-based, A-431
# Summary of the method: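 A431 cells (2.0 × 10⁵ cells/mL) were seeded and grown overnight. Serial DMSO dilutions of compound were added and incubated for 24 h more. Then 7% (v/v) aqueous trichloroacetic acid and 2% (w/v) p-dimethylaminobenzaldehyde in acetic acid (2:5) were added, and the kynurenine-derived yellow colour was read at 460 nm.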
# Target sequence in this assay (P14902 whole entry): as above
# A-431 = test: Inhibition of indoleamine-2,3-dioxygenase expression in human A431 cells at 10 uM; assay type: functional, cell-based
# Summary of the method: (§1)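 A431 cells were precultured for 24 h, given fresh medium, and treated with compound with or without IFN-γ (5 ng/ml). Culture media and cell extracts were then collected. IDO and α-tubulin in the lysates were detected by western blot, and kynurenine concentration was measured in the culture medium.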
# [3] = molecular target: T1, Indoleamine 2,3-dioxygenase 1; test: Inhibition of indoleamine-2,3-dioxygenase in human A431 cells assessed as inhibition of IFN-gamma-stimulated kynurenine production at 10 uM; assay type: cell-based; details: A-431; summary of the method: as §1
# Target sequence in this assay (P14902 whole entry, looked up): as the sequence (P14902 whole entry) above
SMILES,IC50 [1] [µM],IC50 [2] [µM],inhibition (A-431),inhibition [3]
N=C(N)SCc1ccc(C(F)(F)F)cc1,2.6,1.2,–,–
SCc1ccc(Cl)cc1Cl,3.5,4.6,–,–
C/N=C(\NC)SCc1ccc(Cl)cc1,21,> 20,–,–
O=S(=O)(O)c1ccc(Cl)cc1,> 100,> 20,–,–
O=S(O)c1ccc(Cl)cc1,> 100,> 20,–,–
CC(C)(C)c1ccc(CSC(=N)N)cc1,> 100,> 20,–,–
NC(=S)Nc1ccc(Cl)cc1,> 100,> 20,–,–
CS(=O)(=O)c1ccc(CSC(=N)N)cc1,> 100,> 10,–,–
NCc1ccc(Cl)cc1,> 100,> 20,–,–
N=C(N)SCc1ccccc1,61,> 10,–,–
N=C(N)SCCc1cccc(Cl)c1,> 100,> 20,–,–
OCc1ccc(Cl)cc1,> 100,> 20,–,–
NCCc1ccc(Cl)cc1,> 100,> 20,–,–
N=C(N)SCc1ccc(C(=O)O)cc1,> 100,> 20,–,–
SCc1ccc(Cl)cc1,3.2,1.1,–,–
N=C(N)SCc1ccc([N+](=O)[O-])cc1,11,2.2,–,–
N=C(N)SCc1ccc(F)cc1,13,2,–,–
CSC(=N)Nc1ccc(Cl)cc1,> 100,> 20,–,–
SCc1ccccc1 [BENZENEMETHANETHIOL],1.7,13,–,–
N=C(N)SCc1cccc(Cl)c1,4.6,1.4,–,–
CCc1ccc(CSC(=N)N)cc1,16,2.5,–,–

SMILES,IC50 [1] [µM],IC50 [2] [µM],inhibition (A-431),inhibition [3]
SCc1ccc(Cl)c(Cl)c1,0.1,1.1,–,–
N=C(N)SCCc1ccccc1Cl,> 100,> 20,–,–
N=C(N)SCc1ccc(Cl)cc1Cl,0.4,1.1,–,–
CC(C)c1ccc(CSC(=N)N)cc1,> 100,> 20,–,–
N=C(N)SCc1ccc(Cl)cc1,2.2,0.6,inactive,Active
N=C(N)SCc1ccc(Cl)c(Cl)c1,17,7.3,–,–
CSC(=N)NCCc1ccc(Cl)cc1,> 100,> 20,–,–
Cc1ccc(CSC(=N)N)cc1,30,6.8,–,–
N#Cc1ccc(CSC(=N)N)cc1,19,2.6,–,–
COc1ccc(CSC(=N)N)cc1,52,10,–,–
NC(=S)NCCc1ccc(Cl)cc1,100,> 20,–,–
Fc1ccc(CS)cc1,1.8,1.9,–,–
N=C(N)SCc1ccc(Br)cc1,1.3,0.8,–,–
Sc1ccc(Cl)cc1,1.9,> 20,–,–
SCc1ccccc1Cl,1.2,15,–,–
COc1ccc(CS)cc1,1.4,9.4,–,–
N=C(N)SCc1ccc(C(=O)c2ccccc2)cc1,> 100,> 20,–,–
N=C(N)SCCc1ccc(Cl)cc1,57,> 20,–,–
NC(=O)NCc1ccc(Cl)cc1,> 100,> 20,–,–
N=C(N)SCc1ccccc1Cl,10,4.8,–,–
Cc1ccc(CS)cc1,1.3,6.5,–,–
